Only some compounds are listed: those with a hit (about 0.73% of all), similar ones and a draw of the others.
cardiac RTF act – cardiac RTF calcium sensitization; P19429+P45379; IANBD-labeled TnC RTF fluorescence at EC20 calcium; 0% EC20 calcium, 100% full calcium; actives 0.24% (n = 340,000); activation, % at 7.2 µM;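 active means activation above the mean over all tested compounds plus 3 SD, cut at about 30% in these data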;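 further: rise in fluorescence read as greater calcium sensitivity of cardiac thin filaments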
DDE Tn7 FP inh – DD(E)-Tn7 binding inhibition, primary FP screen; FP displacement of FITC-Tn7 peptide from fibrin DD(E); 0% = median of compound wells per plate; actives 0.13% (n = 370,000); AID 720508; inhibition, % at 8.3 µM; P02675;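 active means inhibition above the mean of compounds falling within the control limits plus 3 SD of them, cut at about 14% in these data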;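 further: 0% = plate median of compound wells and 100% = 10 µM Aha-Tn7 peptide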
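system = human fibrin DD(E) protein | quantity = DD(E) 2 µM final | medium = Tris/NaCl/CaCl2 buffer, pH 7.8 | also added = labelled Tn7 tracer, 0.1 µM | compound dosing = single point at 8.3 µM | timing = compound with protein 10 min, then 3 h after probe, room temperature | signal = FP measurement | benchmarks = Aha-Tn7 high control | repeats = one replicate per compound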
RTF Ca sens inh – cardiac RTF calcium desensitization; P19429+P45379; IANBD-labeled cardiac RTF, Ca2+ fluorescence; inhibition, % at 7.15 µM; actives 0.12% (n = 340,000);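 active means inhibition above the mean inhibition of all tested compounds plus 3 SD, cut at about 17% in these data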;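 further: assay run at fixed EC70 calcium of 1.6 mM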
Keap1-Nrf2 PPI – Keap1-Nrf2 (human) interaction inhibition | inhibition, % at 9.4 µM | actives 0.15% (n = 340,000) | AID 504523 | Q14145 | Keap1 Kelch-Nrf2 peptide fluorescence polarization, 1536-well; in the data active means inhibition above about 12%;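 further: human Keap1 Kelch domain with fluorescein labeled Nrf2 9mer peptide probe; 0% = neutral control wells and 100% = peptide positive control; higher means more block of Keap1 binding to Nrf2 peptide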
Target sequence (Q14145 whole entry, looked up, the tested form may be a part): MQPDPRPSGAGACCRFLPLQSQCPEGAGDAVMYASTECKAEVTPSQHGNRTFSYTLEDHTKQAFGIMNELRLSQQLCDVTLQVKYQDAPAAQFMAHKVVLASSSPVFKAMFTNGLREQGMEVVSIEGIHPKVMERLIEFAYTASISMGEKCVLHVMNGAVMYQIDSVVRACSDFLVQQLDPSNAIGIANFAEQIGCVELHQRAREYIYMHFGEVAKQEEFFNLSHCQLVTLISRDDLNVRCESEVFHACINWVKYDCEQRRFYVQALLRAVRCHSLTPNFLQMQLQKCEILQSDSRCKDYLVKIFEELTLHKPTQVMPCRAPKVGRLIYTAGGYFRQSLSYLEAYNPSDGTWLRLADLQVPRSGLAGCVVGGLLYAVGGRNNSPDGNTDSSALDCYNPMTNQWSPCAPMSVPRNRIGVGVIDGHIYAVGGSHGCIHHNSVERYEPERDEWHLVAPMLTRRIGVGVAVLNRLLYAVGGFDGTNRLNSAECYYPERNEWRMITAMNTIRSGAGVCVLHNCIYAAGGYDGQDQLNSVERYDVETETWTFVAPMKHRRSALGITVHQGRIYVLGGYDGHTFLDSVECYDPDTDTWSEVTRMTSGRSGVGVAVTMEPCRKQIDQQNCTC
DDE Tn6 FP inh – disrupts Tn6 cyclic peptide binding to fibrin D-Dimer-E complex; P02675; Fibrin DD(E) TRITC-Tn6 fluorescence polarization displacement; inhibition, % at 8.3 µM; actives 0.21% (n = 370,000); AID 720509;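 active means inhibition above a per-campaign cutoff: mean of compounds within control limits plus 3 SD, cut at about 15% in these data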;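 further: 0% = median of all compound wells on the plate and 100% = blocking peptide control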
LANA DNA inh – blocks KSHV LANA C-terminal domain binding to DNA; MBP-C-LANA/FAM-LBS DNA binding, fluorescence polarization; inhibition, % at 9 µM; actives 0.078% (n = 340,000);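 active means highest replicate inhibition at or above 60% at 9 µM, even if other replicates fall short; inactive means all replicates below 60% inhibition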;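 further: 0% = neutral control wells and 100% = 4 µM acridine orange control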
* hit, by the source's call.

For O=c1[nH]c2ccccc2n1C1CCN(C(c2cc3ccccc3o2)c2nnnn2-c2ccc3c(c2)OCCO3)CC1 (centres undefined) the results were DDE Tn7 FP inh 15* and DDE Tn6 FP inh -6.
`CN1C[C@H](O)[C@H]2C[C@@H]1c1ccccc1O2` gave DDE Tn7 FP inh -1 and DDE Tn6 FP inh 6.
Screening CN1C(=O)/C(=C\c2ccc(N3CCCCC3)o2)C(=O)NC1=S returned cardiac RTF act 55*, DDE Tn7 FP inh -12, RTF Ca sens inh -41, Keap1-Nrf2 PPI -5, DDE Tn6 FP inh 3 and LANA DNA inh 0.
Screening O=c1[nH]c2ccccc2n1C1CCN(C(c2cccc3ccccc23)c2nnnn2-c2ccc3c(c2)OCCO3)CC1 (centres undefined) returned DDE Tn7 FP inh -6 and DDE Tn6 FP inh -3.
For COc1ccc(/C=C2\C(=O)NC(=S)N(C)C2=O)cc1C the results were cardiac RTF act -12, DDE Tn7 FP inh 6, RTF Ca sens inh 8, Keap1-Nrf2 PPI 47*, DDE Tn6 FP inh 1 and LANA DNA inh 16.
For CN1CCN(c2ccc(/C=C3\C(=O)NC(=S)N(c4cccc(Br)c4)C3=O)o2)CC1 the results were cardiac RTF act 97*, DDE Tn7 FP inh 4, RTF Ca sens inh -80, Keap1-Nrf2 PPI -109, DDE Tn6 FP inh 9 and LANA DNA inh -35.
For Cc1ccsc1/C=C1\C(=O)NC(=S)N(C)C1=O the results were cardiac RTF act 1, DDE Tn7 FP inh 3, RTF Ca sens inh -7, Keap1-Nrf2 PPI -4, DDE Tn6 FP inh 3 and LANA DNA inh 1.
For CCN(CC)c1ccc(/C=N/c2sc3c(c2C#N)C2CCN3CC2)c(O)c1 the results were cardiac RTF act 146*, RTF Ca sens inh -175, Keap1-Nrf2 PPI -12 and LANA DNA inh 0.
For O=C1NC(=O)N(c2ccc3c(c2)OCO3)C(=O)/C1=C/c1ccc(N2CCCC2)o1 the results were cardiac RTF act 58*, DDE Tn7 FP inh -12, RTF Ca sens inh -56, Keap1-Nrf2 PPI -117, DDE Tn6 FP inh 0 and LANA DNA inh -24.
CC1(C)OC(c2ccccc2)=C/C(=C/C=C2C(=O)NC(=O)NC2=O)O1 was read as cardiac RTF act 110*, DDE Tn7 FP inh -39, RTF Ca sens inh -178, Keap1-Nrf2 PPI -54, DDE Tn6 FP inh -13 and LANA DNA inh -20.
Screening C=CCN(CC#CCO)Cc1ccc(OC)cc1OC returned DDE Tn7 FP inh 1 and DDE Tn6 FP inh 1.
Screening O=C(NCCN1CCC2(CC1)C(=O)NCN2c1ccccc1)c1ccc2ccccc2c1 returned DDE Tn7 FP inh 2 and DDE Tn6 FP inh 5.
`Cc1ccc(N2C(=O)NC(=O)/C(=C\c3ccoc3)C2=O)cc1` gave cardiac RTF act 16, DDE Tn7 FP inh -18, RTF Ca sens inh -40, Keap1-Nrf2 PPI -47, DDE Tn6 FP inh 9 and LANA DNA inh -6.
`O=C1NC(=S)N(c2ccc(F)cc2)C(=O)/C1=C\c1ccoc1` gave cardiac RTF act -23, RTF Ca sens inh 27*, Keap1-Nrf2 PPI -19 and LANA DNA inh 88*.
For CCOc1ccc(N2C(=O)/C(=C/c3ccc(C)o3)C(=O)NC2=S)cc1 the results were cardiac RTF act 6, DDE Tn7 FP inh 1, RTF Ca sens inh -1, Keap1-Nrf2 PPI -9, DDE Tn6 FP inh -5 and LANA DNA inh -3.
O=C1NC(=O)C(=Cc2ccc(Sc3ccccc3)o2)C(=O)N1 was read as cardiac RTF act -4, DDE Tn7 FP inh 0, RTF Ca sens inh 3, Keap1-Nrf2 PPI 1, DDE Tn6 FP inh -1 and LANA DNA inh 3.
`Cc1cccc(C(C)c2cnc[nH]2)c1C` (centres undefined) gave DDE Tn7 FP inh 6 and DDE Tn6 FP inh -6.
`CCOc1ccc(N2C(=O)NC(=O)/C(=C\c3ccc(N4CCCCC4)o3)C2=O)cc1` gave cardiac RTF act 112*, DDE Tn7 FP inh -3, RTF Ca sens inh -70, Keap1-Nrf2 PPI -17, DDE Tn6 FP inh -10 and LANA DNA inh -6.
Screening CN1C(=O)/C(=C/C=C/c2ccco2)C(=O)NC1=S returned cardiac RTF act 5, DDE Tn7 FP inh -5, RTF Ca sens inh -21, Keap1-Nrf2 PPI -26, DDE Tn6 FP inh 2 and LANA DNA inh 60*.

Assay outcomes from PubChem BioAssay.
